The values below come from PubChem BioAssay.

The source made the active and inactive calls.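 Rule for the calls, unless noted: active = NADPH fluorescence slope more negative than the mean of all samples by about 3 SD, 99.7% confidence; inactive = the rest.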

Test [1] in a line: inhibitors of TNFa-induced NFkB p65 translocation, primary screen, imaging, HUVEC, MLSMR starter and 10KST1 sets (AID 438;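 active = inhibition above 20% together with a positive visual image hit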;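 note: compound added about 3h40 before a 20 min TNFalpha stimulation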;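 for inhibition: signal is the nuclear over cytoplasmic p65 intensity ratio per well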). To be noted: HUVEC TNFa-induced p65 nuclear translocation; cell count: measured here: nuclei count (cytotoxicity indicator), at 2.08 µM; inhibition: at 2 µM, stronger effect = higher value, 0% TNFa-plus-vehicle, 100% no-TNFa wells.
A short description of test [2]: endothelial E-selectin expression blockers – imaging, HUVEC, immunofluorescence, MLSMR starter and 10KST1 sets, primary screen (AID 487;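 active = visually confirmed hit in the image check and inhibition above 20%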;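 for inhibition: signal is fraction of cell area covered by stained E-selectin grains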;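 for nuclei count: 100% = median nuclei count of all wells on the same plate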). To be noted: HUVEC TNFalpha-induced E-selectin immunofluorescence imaging, at 2 µM; inhibition: stronger effect = higher value; nuclei count: measured here: cell number, toxicity.
Test [3] can be described thus: Primary imaging screen for DUSP6 inhibitors that restore phospho-Erk in transfected HeLa cells, chemical complementation (AID 609;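 active = compounds giving at least 50% inhibition in the cell-based MKP-3 phosphatase rescue imaging test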;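 for inhibition: phospho-Erk level distribution per well compared with pooled transfected vehicle control wells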). To be noted: HeLa MKP-3 transfected, phospho-Erk imaging KS statistic, at 10 µM, cells stimulated with TPA for 15 min.
Test [4] concerns the target Dual specificity protein phosphatase 6 (Homo sapiens) (UniProt Q16828). The description is as above. As to conditions: HeLa MKP-3 transfected, phospho-Erk imaging KS statistic; at 10 µM; stronger effect = higher value; cells stimulated with TPA for 15 min.
Test [5] concerns the target Voltage-gated potassium channel subunit beta-2 (Rattus norvegicus) (UniProt P62483). Briefly: inhibitors of rat Kvbeta2 reductase activity – biochemical, NADPH fluorescence, primary screen (AID 622;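 active = fluorescence slope higher than the sample average by over 3 SD, cut at about -0.22 in these data, passing the limit was not always enough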;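 note: slope of raw intensity against log time taken from 70 to 1610 s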). To be noted: recombinant KvBeta, 4-cyanobenzaldehyde reduction, at 10 µM, stronger effect = higher value.
Test [6] shares this target. Briefly: enhancers of rat Kvbeta2 NADPH turnover – biochemical, NADPH fluorescence, primary screen (AID 623).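 Note: fluorescence intensity change per second fitted from 20 to 320 s.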 As to conditions: Recombinant KvBeta, NADPH fluorescence decrease slope, 10 min; at 10 µM; stronger effect = lower value.
The target of test [7] is Alpha-2C adrenergic receptor (Homo sapiens) (UniProt P18825). The test can be described thus: compounds altering alpha2C-coupled GIRK flux – cell-based, HEK293 alpha2C/GIRK1/2, thallium flux, primary screen (AID 624;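 active = fluorescence slope after compound addition differing from the mean of all screened samples at 99.7% confidence, in either direction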;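 note: slope of fluorescence ratio to pre-addition baseline per second over 15 to 24 s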). To be noted: thallium flux BTC fluorescence, at 10 µM, actives lie on both sides.
Sequence of Alpha-2C adrenergic receptor (Homo sapiens) (P18825 whole entry, looked up): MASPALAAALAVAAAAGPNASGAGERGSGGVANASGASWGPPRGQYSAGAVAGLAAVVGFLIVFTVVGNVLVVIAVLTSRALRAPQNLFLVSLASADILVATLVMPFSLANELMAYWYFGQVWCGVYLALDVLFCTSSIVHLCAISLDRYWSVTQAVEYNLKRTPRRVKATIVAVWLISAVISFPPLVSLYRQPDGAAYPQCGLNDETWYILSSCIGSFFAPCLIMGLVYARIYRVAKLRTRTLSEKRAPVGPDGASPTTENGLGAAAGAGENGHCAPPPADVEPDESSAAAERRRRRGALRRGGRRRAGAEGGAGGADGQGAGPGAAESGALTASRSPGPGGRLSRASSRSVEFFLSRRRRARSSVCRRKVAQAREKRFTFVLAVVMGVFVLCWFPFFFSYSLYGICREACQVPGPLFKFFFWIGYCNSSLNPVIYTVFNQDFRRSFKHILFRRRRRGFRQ
Test [8] in a line: inhibitors of larval lipid processing in zebrafish, primary screen, whole organism, PED6 fluorescence, gall bladder and intestine (AID 686;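 active = a full or partial loss of lipid-probe fluorescence in the fish gall bladder, intestine or both, judged by eye; inactive = no fluorescence loss, or compound toxic to the fish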;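 note: signal comes from phospholipase A2 cleavage of quenched PED6 carried via bile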). To be noted: Zebrafish larvae PED6 lipid processing, fluorescence scoring; screened at 20 µM (by protocol). The procedure, abridged: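 Doses: 20 µM single dose. Test system: live zebrafish larvae aged 5-7 days, whole organism. Quantity: five larvae per well. Measured by: By-eye fluorescence microscopy. Reagent: ingested quenched lipid PED6 at 100 nM. Read-out: visual per-well fluorescence inhibition score. Times: overnight exposure of larvae to compound plus PED6.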

Test [9] can be described thus: loss of swimming-algae plug formation – whole organism, Chlamydomonas reinhardtii, WT vs cilia-less mutant, absorbance, 96-well, primary screen (AID 463189;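 active = inhibition at or above 50% relative to wild type and mutant plate controls; inactive = inhibition below 50%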;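 note: 0% = wild type cc124 cells in DMSO and 100% = ciliumless bld1 mutant cells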). As to conditions: Chlamydomonas reinhardtii gravitaxis, OD600 absorbance, 2 days; at 10 µM; stronger effect = higher value.
[10] abbreviates: measured here: cell density z-score.
Where [11] appears, read: measured here: nuclear c-Myc green intensity z-score.
Where [12] appears, read: measured here: nuclear pErk red intensity z-score, stronger effect = higher value.

Sequence of Dual specificity protein phosphatase 6 (Homo sapiens) (Q16828 whole entry, looked up): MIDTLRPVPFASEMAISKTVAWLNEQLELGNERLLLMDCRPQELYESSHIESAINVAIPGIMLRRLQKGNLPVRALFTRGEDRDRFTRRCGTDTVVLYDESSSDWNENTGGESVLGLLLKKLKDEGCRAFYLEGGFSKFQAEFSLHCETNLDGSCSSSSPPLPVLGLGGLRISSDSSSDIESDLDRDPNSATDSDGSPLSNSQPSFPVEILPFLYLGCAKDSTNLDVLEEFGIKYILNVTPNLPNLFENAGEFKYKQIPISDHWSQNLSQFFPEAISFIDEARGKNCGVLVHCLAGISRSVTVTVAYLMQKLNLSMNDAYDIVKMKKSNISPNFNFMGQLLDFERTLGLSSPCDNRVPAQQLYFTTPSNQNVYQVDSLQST
Sequence of Voltage-gated potassium channel subunit beta-2 (Rattus norvegicus) (P62483 whole entry, looked up): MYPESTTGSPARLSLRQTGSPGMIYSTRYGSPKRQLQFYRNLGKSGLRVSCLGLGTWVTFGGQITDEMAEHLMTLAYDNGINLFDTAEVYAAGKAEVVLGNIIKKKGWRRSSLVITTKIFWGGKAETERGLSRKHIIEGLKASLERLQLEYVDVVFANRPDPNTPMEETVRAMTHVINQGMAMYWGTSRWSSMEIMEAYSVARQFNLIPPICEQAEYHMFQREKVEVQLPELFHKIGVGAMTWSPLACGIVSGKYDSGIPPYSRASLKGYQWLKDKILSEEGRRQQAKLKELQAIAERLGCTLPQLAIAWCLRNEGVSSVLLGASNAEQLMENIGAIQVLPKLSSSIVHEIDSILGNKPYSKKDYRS

As for `[N-]=[N+]=CC(=O)c1ccnc(C(=O)C=[N+]=[N-])c1`, in test [1], the cell count came to 544. Further, the inhibition (commonly the relative decrease from the control value, in per cent) in [1] is -10.2% (inactive); in [2] it was -164% (inactive); in [4], 21.8% (inactive); in test [9], 3.22% (inactive). In addition, the nuclei count in test [2] came out at 136%. Further, the z-score in test [3] (setting [10]) was 1.23; in test [3] (setting [11]), -1.66; in [3] (setting [12]), -0.478. Besides, the fluorescence slope in test [5] is -0.54 (inactive). The NADPH fluorescence slope in test [6] was -6.3e-05 (inactive). Further, the slope in [7] was 0.00557 (inactive). Further, in test [8], the outcome was inactive.
Consider `N=c1c2c(-c3ccccc3)c(-c3ccccc3)n(Cc3ccccc3)c2ncn1CCCn1ccnc1`, for which, in test [1], the cell count was determined as 551. Also, the inhibition was -6.7% (inactive) in [1], 17.5% (inactive) in [2], -1.75% (inactive) in test [4] and 118% (active) in test [9]. Besides, the nuclei count in test [2] was found to be 142%. Besides, the figures for the z-score in test [3] (setting [10]), in [3] (setting [11]) and in test [3] (setting [12]) were -0.862, 0.115 and -0.203, respectively. Further, the fluorescence slope in test [5] was -0.292 (inactive). Moreover, the NADPH fluorescence slope in test [6] is 9.2e-06 (inactive). The slope in [7] is 0.00345 (inactive). Moreover, in test [8], the result was inactive.
Regarding `Cc1ccc(-n2c(=O)c3c4c(sc3n3c(C)nnc23)COC(C(C)C)C4)cc1` (stereo not given), the cell count in test [1] stood at 551. Besides, the inhibition in test [1] was -2.6% (inactive); in test [2] it was -1.3% (inactive); in [4], 9.82% (inactive); in test [9], 49.1% (inactive). In addition, the nuclei count in [2] is 122%. In addition, the values for the z-score in [3] (setting [10]), in test [3] (setting [11]) and in test [3] (setting [12]) were 0.656, -0.667 and -0.392, respectively. For the same compound, the fluorescence slope in [5] is -0.411 (inactive). Besides, in test [6], the NADPH fluorescence slope was 2.1e-05 (inactive). Also, the slope in test [7] is 0.00541 (inactive). Further, in [8], the call was inactive.
For `CCCOc1ccc(/C(O)=C2/C(=O)C(=O)N(CCN3CCOCC3)C2c2ccccc2)cc1` (stereo not given), in [1], the cell count came out at 365. Further, the inhibition was -10.5% (inactive) in test [1], -132% (inactive) in [2], -0.159% (inactive) in test [4] and -3.19% (inactive) in test [9]. The compound further returned a nuclei count in test [2] of 144%. The z-score in test [3] (setting [10]) was -0.109; in [3] (setting [11]) it was 0.153; in test [3] (setting [12]) it was 0.743. In addition, the fluorescence slope in [5] is -0.426 (inactive). In addition, in [6], the NADPH fluorescence slope is -6.6e-05 (inactive). The slope in test [7] was 0.00576 (inactive). Moreover, in test [8], the compound was classed as inactive.
With `OC(CNCCCN1CCCCC1)COc1ccccc1` (stereo not given), the cell count in test [1] came out at 630. Besides, the inhibition in test [1] is -6.2% (inactive); in test [2], -169% (inactive); in test [4], 17% (inactive); in [9] it was 5.42% (inactive). This compound also returned a nuclei count in test [2] of 178%. For the same compound, the z-score in test [3] (setting [10]) was -0.145; in test [3] (setting [11]) it was 0.177; in test [3] (setting [12]), 0.518. In addition, the fluorescence slope in [5] is -0.512 (inactive). In addition, in test [6], the NADPH fluorescence slope is -7.1e-05 (inactive). In test [7], the slope is 0.00429 (inactive). For the same compound, the result in test [8] was inactive.
`O=C(OCCN1CCOCC1)c1ccc(OCCN2CCOCC2)cc1`: the cell count in test [1] was determined as 573. The inhibition in test [1] is -2.2% (inactive); in test [2], -54.5% (inactive); in test [4] it was 1.75% (inactive); in test [9], 32.3% (inactive). This compound had a nuclei count in test [2] of 130%. The values for the z-score in test [3] (setting [10]), in test [3] (setting [11]) and in test [3] (setting [12]) were -0.658, 0.853 and 0.881, respectively. Also, in test [5], the fluorescence slope was -0.555 (inactive). The NADPH fluorescence slope in test [6] is -5.3e-05 (inactive). The slope in test [7] was 0.00568 (inactive). In test [8], the compound was called inactive.
Regarding `Cc1ccc(S(=O)(=O)N2CCN(c3nc(C)c4c(c3C#N)CC(C)(C)OC4)CC2)cc1`, the cell count in test [1] came to 645. Besides, the inhibition was -13.9% (inactive) in [1], 9.7% (inactive) in test [2], 22.7% (inactive) in test [4] and 110% (active) in test [9]. For the same compound, in test [2], the nuclei count worked out at 182%. For the same compound, the values for the z-score in [3] (setting [10]), in [3] (setting [11]) and in [3] (setting [12]) were 1, -1.7 and 0.0451, respectively. In addition, in test [5], the fluorescence slope was -0.471 (inactive). For the same compound, in test [6], the NADPH fluorescence slope is -0.000183 (inactive). The slope in [7] was 0.0077 (inactive). Moreover, the outcome in test [8] was inactive.
As to `CCOC(=O)c1c(CNCCN(CC)CC)n(C)c2cc(Br)c(OC)cc12`, the cell count in test [1] stood at 321. Further, the inhibition in [1] was 3.8% (inactive); in test [2], -25% (inactive); in [4], 1.75% (inactive); in test [9] it was 28.1% (inactive). In test [2], this compound displayed a nuclei count of 77.4%. Also, the z-score in [3] (setting [10]) was -0.115; in test [3] (setting [11]) it was 0.118; in test [3] (setting [12]), -0.0858. The fluorescence slope in [5] is -0.439 (inactive). Further, the NADPH fluorescence slope in test [6] is -8.8e-06 (inactive). Moreover, the slope in test [7] was 0.00617 (inactive). Besides, the compound was called inactive in test [8].
Consider `Cc1csc2nc(CSc3nc4ccccc4o3)cn12`, for which the cell count in [1] amounted to 402. In addition, the inhibition in test [1] is -8.4% (inactive); in test [2] it was -53.8% (inactive); in test [4] it was 3.56% (inactive); in [9], 5.29% (inactive). This compound had a nuclei count in test [2] of 108%. Besides, the values for the z-score in test [3] (setting [10]), in [3] (setting [11]) and in [3] (setting [12]) were 0.0403, 1.14 and -0.0493, respectively. In addition, the fluorescence slope in test [5] was -0.545 (inactive). In test [6], the NADPH fluorescence slope is -5.7e-05 (inactive). In addition, the slope in test [7] was 0.00434 (inactive). Also, the compound was called inactive in [8].
On to `Cc1c(/C(O)=C2/C(=O)C(=O)N(CCCN3CCOCC3)C2c2ccncc2)cnn1-c1ccccc1` (stereo not given), for which the cell count in test [1] turned out to be 518. For the same compound, the inhibition is 8.4% (inactive) in test [1], -181% (inactive) in test [2], 8.76% (inactive) in [4] and 15.5% (inactive) in test [9]. The same compound displayed a nuclei count in test [2] of 149%. In addition, the results for the z-score in test [3] (setting [10]), in test [3] (setting [11]) and in test [3] (setting [12]) were 0.69, 0.756 and -0.189, respectively. In addition, the fluorescence slope in [5] is -0.552 (inactive). For the same compound, the NADPH fluorescence slope in test [6] was -1.5e-05 (inactive). In [7], the slope was 0.00511 (inactive). Also, in test [8], the call was inactive.
